From ChEMBL document CHEMBL4622841, “Structural modifications of indolinones bearing a pyrrole moiety and discovery of a multi-kinase inhibitor with potent antitumor activity” (Bioorg Med Chem, 2020)
Activity calls are given as the source filed them. The calls are words filed in the database; no cut-off is given here.

Key:
MKN-74 [1] = assay: Induction of apoptosis in human MKN74 cells assessed as early apoptotic cells at 0.3 uM incubated for 72 hrs by Annexin-V-FITC/propidium iodide staining-based flow cytometric analysis (reference value: 1.98%); assay type: functional
HT-29 [2] = assay: Inhibition of colony formation in human HT-29 cells at 1 uM measured after 14 days by crystal violet staining-based assay; assay type: functional, cell-based
How it was run: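 HT-29 cells exposed to compound for 14 days and colonies counted. Read-out is colony formation rate relative to vehicle, given as mean ± SEM. Significance versus the vehicle group was tested by unpaired two-tailed Student's t-test.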

HT-29 [3] = assay: Inhibition of receptor tyrosine kinase in human HT-29 cells assessed as reduction in ERK phosphorylation at Thr202/Tyr204 residues at 3 uM after 24 hrs by Western blotting analysis; assay type: cell-based
How it was run: (§1)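 Cells cultured overnight, then treated with compound at different concentrations for 24 h. About 1×10⁶ cells harvested and immunoblotted for p-AKT (Ser473), AKT, p-ERK (Thr202/Tyr204), ERK, with GAPDH as loading control. Detection by chemiluminescence and gel imaging. Blots shown are representative of several experiments.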

MKN-74 [4] = assay: Induction of apoptosis in human MKN74 cells assessed as viable cells at 1 uM incubated for 72 hrs by Annexin-V-FITC/propidium iodide staining-based flow cytometric analysis (reference value: 76.84%); assay type: functional; conditions: MKN-74, 72 h, read-out: Activity
HepG2 [5] = assay: Induction of apoptosis in human HepG2 cells assessed as late apoptotic cells at 1 uM incubated for 72 hrs by Annexin-V-FITC/propidium iodide staining-based flow cytometric analysis (reference value: 2.89%); assay type: functional
[6] = target: Cyclin-dependent kinase 4 (Homo sapiens, UniProt P11802); assay: Inhibition of CDK4 (unknown origin) at 1 uM using FAM-labeled peptide and ATP as substrate preincubated for 10 mins followed by substrate addition measured after 1 hr by mobility shift assay
[7] = target: Serine/threonine-protein kinase B-raf (Homo sapiens, UniProt P15056); assay: Inhibition of B-Raf (unknown origin) using FAM-labeled peptide and ATP as substrate preincubated for 10 mins followed by substrate addition measured after 1 hr by mobility shift assay
MKN-74 [8] = assay: Induction of apoptosis in human MKN74 cells assessed as late apoptotic cells at 3 uM incubated for 72 hrs by Annexin-V-FITC/propidium iodide staining-based flow cytometric analysis (reference value: 12.42%); assay type: functional
HUVEC = assay: Induction of apoptosis in human HUVEC cells assessed as early apoptotic cells at 0.3 uM incubated for 48 hrs by Annexin-V-FITC/propidium iodide staining-based flow cytometric analysis (reference value: 3.63%); assay type: functional
HepG2 [9] = assay: Inhibition of colony formation in human HepG2 cells at 1 uM measured after 14 days by crystal violet staining-based assay; assay type: functional, cell-based
How it was run: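 Cells plated and exposed to test agent at a range of concentrations for 14 days, then colonies counted. Colony formation expressed relative to vehicle-treated cells as mean ± SEM. Significance versus vehicle by unpaired two-tailed Student's t-test.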

MKN-74 [10] = assay: Induction of apoptosis in human MKN74 cells assessed as necrotic cells at 3 uM incubated for 72 hrs by Annexin-V-FITC/propidium iodide staining-based flow cytometric analysis (reference value: 6.29%); assay type: functional
HT-29 [11] = assay: Inhibition of receptor tyrosine kinase in human HT-29 cells assessed as reduction in AKT phosphorylation at Ser473 residue after 24 hrs by Western blotting analysis; assay type: cell-based; how it was run: as §1
[12] = target: Proto-oncogene tyrosine-protein kinase Src (Homo sapiens, UniProt P12931); assay: Inhibition of SRC (unknown origin) using FAM-labeled peptide and ATP as substrate preincubated for 10 mins followed by substrate addition measured after 1 hr by mobility shift assay
MKN-74 [13] = assay: Induction of apoptosis in human MKN74 cells incubated for 72 hrs by Annexin-V-FITC/propidium iodide staining-based flow cytometric analysis; assay type: functional, cell-based
[14] = Toxicity in nu/nu mouse xenografted with human HT-29 cells assessed as effect on body weight at 100 mg/kg, po qd for 18 days; assay type: organism-based; conditions: in vivo, 432 h
How it was run: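 Female nu/nu mice, 4–6 weeks old, implanted subcutaneously in the right flank with HT-29 cells (2×10⁶/mL). Once tumours reached 200 mm³, mice randomised to groups (n = 6) and dosed orally once daily at 100 mg/kg for 18 days. Body weight monitored during treatment. Results given as mean ± SD.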

Sequence of Serine/threonine-protein kinase B-raf (P15056 whole entry): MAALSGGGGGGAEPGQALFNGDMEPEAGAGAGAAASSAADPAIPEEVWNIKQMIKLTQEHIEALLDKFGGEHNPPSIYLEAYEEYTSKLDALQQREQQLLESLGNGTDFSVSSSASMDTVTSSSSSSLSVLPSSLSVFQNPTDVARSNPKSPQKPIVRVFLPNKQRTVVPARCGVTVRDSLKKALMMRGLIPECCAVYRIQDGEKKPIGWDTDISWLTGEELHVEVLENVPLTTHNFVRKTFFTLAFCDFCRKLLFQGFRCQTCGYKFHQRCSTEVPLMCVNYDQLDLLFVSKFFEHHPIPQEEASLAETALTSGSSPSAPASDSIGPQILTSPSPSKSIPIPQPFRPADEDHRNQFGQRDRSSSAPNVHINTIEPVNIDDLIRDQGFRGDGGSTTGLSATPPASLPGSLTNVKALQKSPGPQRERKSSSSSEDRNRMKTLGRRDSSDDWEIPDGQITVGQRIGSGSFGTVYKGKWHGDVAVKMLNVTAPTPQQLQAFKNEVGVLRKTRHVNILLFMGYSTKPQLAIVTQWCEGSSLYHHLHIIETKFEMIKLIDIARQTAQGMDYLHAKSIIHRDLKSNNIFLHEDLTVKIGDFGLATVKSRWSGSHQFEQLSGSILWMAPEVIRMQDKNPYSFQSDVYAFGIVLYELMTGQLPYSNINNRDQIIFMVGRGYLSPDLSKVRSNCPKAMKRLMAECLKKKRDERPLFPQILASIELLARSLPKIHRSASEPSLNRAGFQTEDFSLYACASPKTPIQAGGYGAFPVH
Sequence of Cyclin-dependent kinase 4 (P11802 whole entry): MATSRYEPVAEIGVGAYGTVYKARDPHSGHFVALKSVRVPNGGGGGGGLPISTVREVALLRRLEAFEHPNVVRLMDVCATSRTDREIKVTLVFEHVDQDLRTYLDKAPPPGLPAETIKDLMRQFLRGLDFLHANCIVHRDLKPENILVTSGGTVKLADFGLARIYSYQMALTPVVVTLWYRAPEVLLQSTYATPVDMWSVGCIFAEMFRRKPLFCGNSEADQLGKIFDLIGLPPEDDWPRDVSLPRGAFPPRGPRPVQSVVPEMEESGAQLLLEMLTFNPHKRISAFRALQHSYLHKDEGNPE
Sequence of Proto-oncogene tyrosine-protein kinase Src (P12931 2-536 limits assumed): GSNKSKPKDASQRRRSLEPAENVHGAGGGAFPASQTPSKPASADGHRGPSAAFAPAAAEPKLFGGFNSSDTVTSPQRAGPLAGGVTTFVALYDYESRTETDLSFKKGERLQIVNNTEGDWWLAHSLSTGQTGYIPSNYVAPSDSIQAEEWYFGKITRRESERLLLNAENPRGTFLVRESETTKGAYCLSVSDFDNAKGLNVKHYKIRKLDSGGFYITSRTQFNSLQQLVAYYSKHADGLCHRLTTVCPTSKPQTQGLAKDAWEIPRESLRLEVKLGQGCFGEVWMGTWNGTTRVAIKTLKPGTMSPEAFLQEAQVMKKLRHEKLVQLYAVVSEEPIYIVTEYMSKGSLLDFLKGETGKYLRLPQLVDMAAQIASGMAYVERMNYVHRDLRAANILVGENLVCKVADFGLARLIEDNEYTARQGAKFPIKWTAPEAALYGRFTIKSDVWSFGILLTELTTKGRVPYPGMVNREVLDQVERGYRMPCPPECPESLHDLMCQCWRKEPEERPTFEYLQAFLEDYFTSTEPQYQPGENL

For `COC(=O)c1ccc2c(c1)NC(=O)/C2=C(\Nc1ccc(-n2c(C)ccc2CN2CCN(C)CC2)cc1)c1ccccc1`, the Activity (MKN-74 [1]) was 2.41%, the inhibition (HT-29 [2]) was “Active” and the inhibition (HT-29 [3]) was “Active”. The viability at 1 µM (MKN-74 [4]) was 62.9%, the Activity (HepG2 [5]) was 61.54% and the inhibition [6] was “inactive”. It also gave an IC50 [7] of over 1 µM, an Activity (MKN-74 [8]) of 79.51% and an Activity (HUVEC) of 2.36%. For the same molecule, the inhibition (HepG2 [9]) was “Active”, the Activity (MKN-74 [10]) was 4.15% and the inhibition (HT-29 [11]) was “Dose-dependent effect”. The IC50 [12] was 0.178 µM, the Activity (MKN-74 [13]) was “Dose-dependent effect” and the Activity [14] was “Non-Toxic”.
